Data on 13 compounds can be found in PubChem BioAssay.

Active and inactive are the calls of the source.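 The calls were made as follows, unless noted: active = fluorescence slope higher than the sample average by over 3 SD (cut at about -0.22 in these data, passing the limit was not always enough); inactive = the rest.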

Assay [1] can be described thus: inhibitors of TNFa-induced NFkB p65 translocation, primary screen, imaging, HUVEC, MLSMR starter and 10KST1 sets (AID 438;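 active = inhibition above 20% together with a positive visual image hit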;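 also: compound added about 3h40 before a 20 min TNFalpha stimulation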;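 as to inhibition: signal is the nuclear over cytoplasmic p65 intensity ratio per well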). The note with it: HUVEC TNFa-induced p65 nuclear translocation; cell count: measured here: nuclei count (cytotoxicity indicator), at 2.08 µM; inhibition: at 2 µM, stronger effect = higher value, 0% TNFa-plus-vehicle, 100% no-TNFa wells.
A short description of assay [2]: inhibitors of mutant huntingtin aggregation, primary screen, imaging, exon1htt(103Q)mCFP cells, high-content imaging (AID 483;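 active = visual image review flags a hit and inhibition of aggregation exceeds 20%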;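 also: compound exposure lasted 3 days before fixation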;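 as to nuclei count: percent of the per-plate median nuclei count of sample wells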). The conditions noted are these: exon1htt(103Q)mCFP cell line, aggregate imaging, at 2 µM; inhibition of aggregation: stronger effect = higher value; nuclei count: measured here: cell count, toxicity.
Assay [3] in a line: inhibitors of E-selectin induction by TNFa, primary screen, imaging, HUVEC, immunofluorescence, MLSMR starter and 10KST1 sets (AID 487;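 active = visually confirmed hit in the image check and inhibition above 20%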;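 as to inhibition: signal is fraction of cell area covered by stained E-selectin grains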;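 as to nuclei count: 100% = median nuclei count of all wells on the same plate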). The note with it: HUVEC TNFalpha-induced E-selectin immunofluorescence imaging, at 2 µM; inhibition: stronger effect = higher value; nuclei count: measured here: cell number, toxicity.
Assay [4] deals with Voltage-gated potassium channel subunit beta-2 (Rattus norvegicus) (UniProt P62483). Nature of the assay: KvBeta enzyme negative modulators, primary screen, biochemical, NADPH fluorescence (AID 622).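 Also: slope of raw intensity against log time taken from 70 to 1610 s.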 The conditions noted are these: recombinant KvBeta, 4-cyanobenzaldehyde reduction, at 10 µM, stronger effect = higher value.
The target is the same in assay [5]. Nature of the assay: KvBeta positive modulators, primary screen, biochemical, NADPH fluorescence (AID 623;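 active = NADPH fluorescence slope more negative than the mean of all samples by about 3 SD, 99.7% confidence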;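 also: fluorescence intensity change per second fitted from 20 to 320 s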). The conditions noted are these: Recombinant KvBeta, NADPH fluorescence decrease slope, 10 min; at 10 µM; stronger effect = lower value.
Assay [6] addresses Alpha-2C adrenergic receptor (Homo sapiens) (UniProt P18825). Nature of the assay: modulators of alpha2C/GIRK thallium flux, primary screen, cell-based, HEK293 alpha2C/GIRK1/2 (AID 624;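 active = fluorescence slope after compound addition differing from the mean of all screened samples at 99.7% confidence, in either direction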;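 also: slope of fluorescence ratio to pre-addition baseline per second over 15 to 24 s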). The note with it: thallium flux BTC fluorescence, at 10 µM, actives lie on both sides.
Assay [7] can be described thus: inhibitors of larval lipid processing in zebrafish, primary screen, whole organism, PED6 fluorescence, gall bladder and intestine (AID 686;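 active = a full or partial loss of lipid-probe fluorescence in the fish gall bladder, intestine or both, judged by eye; inactive = no fluorescence loss, or compound toxic to the fish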;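 also: larvae 5 to 7 days old with five fish per well; signal comes from phospholipase A2 cleavage of quenched PED6 carried via bile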). The note with it: Zebrafish larvae PED6 lipid processing, fluorescence scoring; screened at 20 µM (by protocol). Summed up: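 System: live zebrafish larvae aged 5-7 days, whole organism; measure: graded gall bladder and intestinal fluorescence inhibition per well; incubation: overnight exposure; reagent: ingested quenched lipid PED6 at 100 nM; signal: By-eye fluorescence microscopy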

Assay [8] is described as follows: inhibitors of Sendai virus-induced IRF3 signaling, primary screen, TLR/RLR signaling modifier project, cell-based, Sendai virus stimulus, luciferase, 10K MLSCN set (AID 602276;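 active = inhibition at or above 50% at 10 µM; inactive = inhibition below 50%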;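 also: firefly luciferase from ISG56 promoter only with Renilla not read in this screen; 0% = Sendai virus plus DMSO and 100% = medium plus DMSO without virus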). The note with it: HEK293 RL24 IRF3 luciferase reporter, at 10 µM, stronger effect = higher value.
A short description of assay [9]: inhibitors of poly I:C-induced TLR3 signaling, primary screen, cell-based, poly I:C stimulus, luciferase, 10K MLSCN set (AID 602277;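 active = inhibition of the reporter signal at or above 50%; inactive = inhibition below 50%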). The note with it: HEK293-TLR3 RL24 IRF3 luciferase reporter, at 10 µM, stronger effect = higher value.

Alpha-2C adrenergic receptor (Homo sapiens), sequence (P18825 whole entry, looked up): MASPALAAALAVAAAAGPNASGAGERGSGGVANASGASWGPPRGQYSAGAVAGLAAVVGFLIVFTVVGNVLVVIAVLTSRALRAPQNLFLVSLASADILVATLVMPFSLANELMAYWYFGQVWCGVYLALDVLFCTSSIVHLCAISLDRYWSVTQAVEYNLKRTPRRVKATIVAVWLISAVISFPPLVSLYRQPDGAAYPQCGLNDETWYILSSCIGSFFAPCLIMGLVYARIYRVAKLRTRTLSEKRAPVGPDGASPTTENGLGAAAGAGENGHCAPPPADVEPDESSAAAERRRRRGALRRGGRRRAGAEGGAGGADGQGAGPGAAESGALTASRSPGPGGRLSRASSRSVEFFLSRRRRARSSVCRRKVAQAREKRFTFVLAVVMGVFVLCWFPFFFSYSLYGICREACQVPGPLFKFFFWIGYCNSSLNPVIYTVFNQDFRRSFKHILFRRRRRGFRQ
Voltage-gated potassium channel subunit beta-2 (Rattus norvegicus), sequence (P62483 whole entry, looked up): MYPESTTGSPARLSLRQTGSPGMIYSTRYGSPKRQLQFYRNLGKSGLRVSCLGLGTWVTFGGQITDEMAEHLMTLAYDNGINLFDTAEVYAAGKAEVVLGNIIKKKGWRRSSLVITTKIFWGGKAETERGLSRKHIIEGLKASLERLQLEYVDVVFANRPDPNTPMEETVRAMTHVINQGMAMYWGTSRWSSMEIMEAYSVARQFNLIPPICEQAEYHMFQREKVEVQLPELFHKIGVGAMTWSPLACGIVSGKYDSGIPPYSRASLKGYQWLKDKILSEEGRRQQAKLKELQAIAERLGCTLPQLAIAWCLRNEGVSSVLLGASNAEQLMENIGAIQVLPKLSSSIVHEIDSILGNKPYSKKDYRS

As to `O=C(Nc1cccnc1)c1cc2c(ccc3ccccc32)o1`, the cell count in assay [1] turned out to be 489. Moreover, the inhibition in assay [1] is 8.1% (inactive); in assay [3], -160% (inactive); in assay [8], -38.2% (inactive); in assay [9], -135% (inactive). Besides, the inhibition of aggregation in assay [2] was -7.4% (inactive). Besides, the figures for the nuclei count in [2] and in assay [3] were 104% and 140%, respectively. In addition, the fluorescence slope in [4] was -0.355 (inactive). Also, the NADPH fluorescence slope in [5] is -4.5e-05 (inactive). For the same compound, in [6], the slope is 0.00441 (inactive). Also, the compound was classed as inactive in [7].
With `CCOC(=O)c1ccc2[nH]c3c(c2c1)CCCCC3=O`, the cell count in assay [1] was 681. The inhibition is -11% (inactive) in assay [1], 32% (inactive) in assay [3], -36.8% (inactive) in assay [8] and -77.8% (inactive) in assay [9]. Further, the inhibition of aggregation in assay [2] was -12.9% (inactive). The nuclei count in [2] is 106%; in [3] it was 96.5%. Besides, the fluorescence slope in [4] is -0.389 (inactive). Moreover, the NADPH fluorescence slope in [5] is -5.3e-05 (inactive). The slope in assay [6] is 0.00399 (inactive). Moreover, the compound was called inactive in [7].
Turning to `COc1cc2c(cc1NC(=O)CSc1nnc(Cc3cccs3)n1C)oc1ccccc12`, the cell count in [1] was 368. The inhibition is 4.7% (inactive) in assay [1], -30.5% (inactive) in [3], 13.9% (inactive) in assay [8] and 5.76% (inactive) in assay [9]. In addition, the inhibition of aggregation in [2] is 9.3% (inactive). Moreover, the nuclei count in assay [2] was 104%; in assay [3], 112%. The fluorescence slope in assay [4] was -0.45 (inactive). The NADPH fluorescence slope in [5] was -0.000107 (inactive). In assay [6], the slope was 0.00401 (inactive). Moreover, in [7], the outcome was inactive.
As to `COC(=O)c1ccc(COC(=O)c2c(C)nn(Cc3ccccc3Cl)c2Cl)o1`, the cell count in [1] turned out to be 431. Also, the inhibition is -20.9% (inactive) in assay [1], 46.3% (inactive) in [3], 17.9% (inactive) in [8] and 19.2% (inactive) in [9]. Besides, the inhibition of aggregation in assay [2] is 7% (inactive). In addition, the figures for the nuclei count in assay [2] and in [3] were 73.5% and 70.3%, respectively. For the same compound, the fluorescence slope in assay [4] is -0.408 (inactive). Also, the NADPH fluorescence slope in assay [5] was 1.7e-05 (inactive). Further, in assay [6], the slope was 0.00741 (inactive). Moreover, the result in assay [7] was inactive.
As for `c1ccc2c(SCc3cn4cccnc4n3)ncnc2c1`, the cell count in assay [1] amounted to 553. Moreover, the inhibition in assay [1] was -14.3% (inactive); in [3], 6.3% (inactive); in [8], 3.66% (inactive); in [9], -0.28% (inactive). Further, in assay [2], the inhibition of aggregation was 0.5% (inactive). For the same compound, the nuclei count in [2] turned out to be 109%; in assay [3], 93.9%. Further, in [4], the fluorescence slope was -0.341 (inactive). The NADPH fluorescence slope in assay [5] was -5.7e-05 (inactive). In [6], the slope was 0.00553 (inactive). For the same compound, the result in assay [7] was inactive.
As to `CCOC(=O)C1CCN(C(=O)Nc2ccc3nc(C)c(C)nc3c2)CC1`, the cell count in assay [1] was 331. Moreover, the inhibition was 2% (inactive) in [1], -20.1% (inactive) in assay [3], 8.11% (inactive) in assay [8] and 5.19% (inactive) in assay [9]. Besides, the inhibition of aggregation in [2] is 26.1% (inactive). For the same compound, the values for the nuclei count in assay [2] and in assay [3] were 84.8% and 90.9%, respectively. Besides, the fluorescence slope in [4] is -0.00743 (active). Also, the NADPH fluorescence slope in [5] was -2.9e-06 (inactive). The slope in assay [6] was 0.00559 (inactive). In addition, the compound was called inactive in [7].
For `Cc1c(CNCc2cccs2)c(C(=O)O)c(C)n1Cc1ccccc1`, the cell count in assay [1] stood at 451. Besides, the inhibition in assay [1] is 5.5% (inactive); in assay [3] it was -30.9% (inactive); in assay [8] it was 18.8% (inactive); in assay [9] it was 17% (inactive). For the same compound, the inhibition of aggregation in assay [2] was 3.1% (inactive). Further, the nuclei count in [2] is 115%; in assay [3], 101%. The fluorescence slope in [4] was -0.454 (inactive). Moreover, the NADPH fluorescence slope in assay [5] is -7.6e-05 (inactive). Also, in assay [6], the slope was 0.00618 (inactive). For the same compound, in assay [7], the result was inactive.
Take `Cn1c(CSc2nc3ccccc3s2)nnc1SCC(=O)NCCN1CCOCC1`: the cell count in [1] was 487. In addition, the inhibition was 4.5% (inactive) in assay [1], -23% (inactive) in [3], -5.77% (inactive) in assay [8] and 13.9% (inactive) in assay [9]. Also, in assay [2], the inhibition of aggregation was -3.4% (inactive). Besides, the values for the nuclei count in assay [2] and in assay [3] were 94.1% and 125%, respectively. Also, the fluorescence slope in assay [4] was -0.409 (inactive). For the same compound, the NADPH fluorescence slope in assay [5] was -8.1e-06 (inactive). Further, the slope in [6] was 0.00477 (inactive). The compound was called inactive in [7].
Take `CCOc1ccc(NS(=O)(=O)c2cc(Cl)ccc2OC)cc1`: the cell count in [1] was 279. Also, the inhibition in assay [1] was -4.2% (inactive); in [3], -147% (inactive); in assay [8], 14.5% (inactive); in [9] it was 21% (inactive). Moreover, the inhibition of aggregation in assay [2] was 19.4% (inactive). Moreover, the nuclei count in assay [2] was determined as 95.4%; in assay [3], 129%. For the same compound, the fluorescence slope in assay [4] was -0.282 (inactive). The NADPH fluorescence slope in [5] is 1.3e-05 (inactive). The slope in assay [6] was 0.00586 (inactive). The result in assay [7] was inactive.
On to `O=C(COc1ccc(S(=O)(=O)NC2CCCCC2)cc1)NCc1ccccn1`, for which the cell count in assay [1] was found to be 400. Also, the inhibition in [1] is -5.1% (inactive); in [3], -8.3% (inactive); in assay [8] it was -5.78% (inactive); in [9], 1.29% (inactive). In addition, in assay [2], the inhibition of aggregation is -2.7% (inactive). For the same compound, the nuclei count in assay [2] is 101%; in assay [3] it was 107%. Further, the fluorescence slope in assay [4] was -0.401 (inactive). Also, the NADPH fluorescence slope in assay [5] is -1.8e-06 (inactive). Further, the slope in assay [6] is 0.00588 (inactive). For the same compound, the compound was classed as inactive in assay [7].
Regarding `CN(Cc1ccccc1)C(=O)c1cc(-c2ccc(Br)cc2)on1`, the cell count in assay [1] was determined as 318. For the same compound, the inhibition was 2.4% (inactive) in [1], 19.7% (inactive) in assay [3], -49.5% (inactive) in assay [8] and -116% (inactive) in assay [9]. Further, in assay [2], the inhibition of aggregation is 14.9% (inactive). For the same compound, the nuclei count in [2] turned out to be 107%; in assay [3], 110%. Also, in assay [4], the fluorescence slope was -0.399 (inactive). The NADPH fluorescence slope in [5] was -3.6e-05 (inactive). Further, in assay [6], the slope is 0.00441 (inactive). The call in assay [7] was inactive.
Consider `COc1ccc(OC)c(NC(=O)CSc2nnc(-c3ccco3)n2-c2ccccc2)c1`, for which, in assay [1], the cell count is 552. Further, the inhibition was 10.2% (inactive) in assay [1], -59.6% (inactive) in [3], 12.9% (inactive) in [8] and 12.9% (inactive) in assay [9]. For the same compound, the inhibition of aggregation in [2] was 9.3% (inactive). The nuclei count worked out at 104% in assay [2] and 98.9% in assay [3]. Moreover, the fluorescence slope in assay [4] is -0.466 (inactive). Moreover, in [5], the NADPH fluorescence slope is -3.5e-05 (inactive). Further, the slope in assay [6] is 0.00516 (inactive). Also, the result in assay [7] was inactive.
Turning to `O=C(NCc1ccco1)c1cccc(S(=O)(=O)N2CCCCC2)c1`, the cell count in assay [1] was found to be 323. Moreover, the inhibition in assay [1] was -3.6% (inactive); in [3], -87.1% (inactive); in assay [8], -13.9% (inactive); in assay [9] it was -7.47% (inactive). Also, the inhibition of aggregation in [2] is -3.2% (inactive). The nuclei count in assay [2] was found to be 112%; in [3], 120%. Also, the fluorescence slope in assay [4] was -0.462 (inactive). The NADPH fluorescence slope in assay [5] was 3.8e-05 (inactive). In addition, the slope in [6] is 0.00571 (inactive). Further, in assay [7], the outcome was inactive.
